Assay results: ChEMBL document CHEMBL4396885, “Thioether-based 2-aminobenzamide derivatives: Novel HDAC inhibitors with potent in vitro and in vivo antitumor activity” (Eur J Med Chem, 2019)

Assays:
A-375 [1] = experiment: Antiproliferative activity against human A375 cells assessed as growth inhibition at 8 uM after 72 hrs by CCK-8 assay relative to control; assay type: functional; details: A-375, 72 h, read-out: GI
SMMC-7721 [2] = experiment: Antiproliferative activity against human SMMC7721 cells assessed as growth inhibition at 8 uM after 72 hrs by CCK-8 assay relative to control; assay type: functional; details: SMMC-7721, 72 h, read-out: GI
HCT-116 [3] = experiment: Antiproliferative activity against human HCT116 cells assessed as growth inhibition at 2 uM after 72 hrs by CCK-8 assay relative to control; assay type: functional; details: HCT-116, 72 h, read-out: GI
HeLa [4] = experiment: Antiproliferative activity against human HeLa cells assessed as growth inhibition at 2 uM after 72 hrs by CCK-8 assay relative to control; assay type: functional; details: read-out: GI
A549 [5] = experiment: Antiproliferative activity against human A549 cells assessed as growth inhibition at 8 uM after 72 hrs by CCK-8 assay relative to control; assay type: functional; details: A549, 72 h, read-out: GI
HCT-116 [6] = experiment: Antiproliferative activity against human HCT116 cells assessed as growth inhibition at 8 uM after 72 hrs by CCK-8 assay relative to control; assay type: functional; details: HCT-116, 72 h, read-out: GI
SMMC-7721 [7] = experiment: Antiproliferative activity against human SMMC7721 cells assessed as growth inhibition at 2 uM after 72 hrs by CCK-8 assay relative to control; assay type: functional; details: SMMC-7721, 72 h, read-out: GI
HeLa [8] = experiment: Antiproliferative activity against human HeLa cells assessed as growth inhibition at 8 uM after 72 hrs by CCK-8 assay relative to control; assay type: functional; details: read-out: GI
A549 [9] = experiment: Antiproliferative activity against human A549 cells assessed as growth inhibition at 2 uM after 72 hrs by CCK-8 assay relative to control; assay type: functional; details: A549, 72 h, read-out: GI
A-375 [10] = experiment: Antiproliferative activity against human A375 cells assessed as growth inhibition at 2 uM after 72 hrs by CCK-8 assay relative to control; assay type: functional; details: A-375, 72 h, read-out: GI
HCT-116 [11] = experiment: Antiproliferative activity against human HCT116 cells assessed as decrease in cell viability after 72 hrs by CCK-8 assay; assay type: functional, cell-based; details: HCT-116, 72 h
Summary of the method: (§1)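 Cells grown to 70–85% confluence (A375, A549, HCT116 in RPMI1640; HeLa, SMMC7721 in DMEM; 10% FBS, 37 °C, 5% CO2), seeded 4000/well, dosed after 12 h across a concentration range, incubated 72 h, then CCK-8 for 1 h; absorbance at 450 nm. IC50 as mean ± SD of three separate experiments.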

HeLa [12] = experiment: Antiproliferative activity against human HeLa cells assessed as decrease in cell viability after 72 hrs by CCK-8 assay; assay type: functional, cell-based; summary of the method: as §1
SMMC-7721 [13] = experiment: Antiproliferative activity against human SMMC7721 cells assessed as decrease in cell viability after 72 hrs by CCK-8 assay; assay type: functional, cell-based; details: SMMC-7721, 72 h; summary of the method: as §1
A549 [14] = experiment: Antiproliferative activity against human A549 cells assessed as decrease in cell viability after 72 hrs by CCK-8 assay; assay type: functional, cell-based; details: A549, 72 h; summary of the method: as §1
A-375 [15] = experiment: Antiproliferative activity against human A375 cells assessed as decrease in cell viability after 72 hrs by CCK-8 assay; assay type: functional, cell-based; details: A-375, 72 h; summary of the method: as §1

SMILES	inhibition of growth at 8 µM (A-375 [1]) [%]	inhibition of growth at 8 µM (SMMC-7721 [2]) [%]	inhibition of growth at 2 µM (HCT-116 [3]) [%]	inhibition of growth at 2 µM (HeLa [4]) [%]	inhibition of growth at 8 µM (A549 [5]) [%]	inhibition of growth at 8 µM (HCT-116 [6]) [%]	inhibition of growth at 2 µM (SMMC-7721 [7]) [%]	inhibition of growth at 8 µM (HeLa [8]) [%]	inhibition of growth at 2 µM (A549 [9]) [%]	inhibition of growth at 2 µM (A-375 [10]) [%]	IC50 (HCT-116 [11]) [µM]	IC50 (HeLa [12]) [µM]	IC50 (SMMC-7721 [13]) [µM]	IC50 (A549 [14]) [µM]	IC50 (A-375 [15]) [µM]
Cc1cc(C)cc(SCc2ccc(/C=C/C(=O)Nc3ccccc3N)cc2)c1	2.49	7.13	7.98	11.7	47.3	4.2	8.61	3.39	46.1	8.78					
Nc1ccccc1NC(=O)c1ccc(CSc2ccc(F)cc2)cc1	54.3	81.9	13.5	27.9	44.5	90.6	6.58	79.3	43.4	19.4	4.01	5.01	5.77		
CC(C)(C)c1ccc(SCc2ccc(C(=O)Nc3ccccc3N)cc2)cc1	33.1	46.1	4.81	9.73	67	60.5	23.6	40.2	38.6	2.13					
CCc1ccc(SCc2ccc(/C=C/C(=O)Nc3ccccc3N)cc2)cc1	58.4	19.5	3.29	3.96	68.6	2.68	13.2	20.9	60.7	5.27				1.3	
Nc1ccccc1NC(=O)/C=C/c1ccc(CSc2cccc(F)c2)cc1	9.08	8.25	7.95	2.25	56.6	3.22	8.56	18.6	50.7	6.75					
Nc1ccccc1NC(=O)/C=C/c1ccc(CSc2cccc3ccccc23)cc1	36	18.3	11	20.6	71.2	35.2	3.7	22.1	59.3	1.55				0.83	
Nc1ccccc1NC(=O)c1ccc(CSc2ccc(C(F)(F)F)cn2)cc1	5.34	7.57	1.2	11.5	38.9	25.8	12.4	16.5	37.1	4.3					
Nc1ccccc1NC(=O)/C=C/c1ccc(CSc2ccc(F)cc2)cc1	24.6	15.4	14.1	7.09	59.1	20.2	18.3	10.4	51.2	28.8				1.19	3.67
COc1ccc(SCc2ccc(C(=O)Nc3ccccc3N)cc2)cc1OC	84.6	78.9	33.6	15.2	80.1	91.5	20.2	79.9	19.9	18.1	2	3.07	3.4	5.68	4.42
